From ChEMBL document CHEMBL4334451, “Natural Alkaloid Berberine Activity against Pseudomonas aeruginosa MexXY-Mediated Aminoglycoside Resistance: In Silico and in Vitro Studies” (J Nat Prod, 2019)
Calls of active or inactive are those of the source. The rule behind the calls is not given here.

Tests used:
[1] = biological target: T1, MexXY/OprM (Pseudomonas aeruginosa (strain ATCC 15692 / DSM 22644 / CIP 104116 / JCM14847 / LMG 12228 / 1C / PRS 101 / PAO1)) (UniProt Q51487+Q9ZNG9+Q9ZNG8); assay: Inhibition of MexXY/OPRM in Pseudomonas aeruginosa C6 assessed as reduction in bacterial resistance to tobramycin by measuring tobramycin MIC at 80 ug/ml incubated for 24 to 48 hrs by broth microdilution method (reference value: 2 ug/ml); type: protein-complex assay
[2] = biological target: T1, MexXY/OprM (Pseudomonas aeruginosa (strain ATCC 15692 / DSM 22644 / CIP 104116 / JCM14847 / LMG 12228 / 1C / PRS 101 / PAO1)); assay: Inhibition of MexXY/OPRM in Pseudomonas aeruginosa C9 assessed as reduction in bacterial resistance to tobramycin by measuring tobramycin MIC at 80 ug/ml incubated for 24 to 48 hrs by broth microdilution method (reference value: 2 ug/ml); type: protein-complex assay
Summary of the method: (§1)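 Broth microdilution per CLSI, with P. aeruginosa ATCC 27853 as reference strain, in 2-fold dilution series. Plates were incubated at 37°C and read for visible growth at 24 and 48 h. Berberine stock was in 50% DMSO/50% methanol, with final DMSO kept near 1%. Berberine was tested at 10–320 µg/ml, alone or at a fixed level with serial tobramycin.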

[3] = biological target: T1, MexXY/OprM (Pseudomonas aeruginosa (strain ATCC 15692 / DSM 22644 / CIP 104116 / JCM14847 / LMG 12228 / 1C / PRS 101 / PAO1)); assay: Inhibition of MexXY/OPRM in Pseudomonas aeruginosa C15 assessed as reduction in bacterial resistance to tobramycin by measuring tobramycin MIC at 80 ug/ml incubated for 24 to 48 hrs by broth microdilution method (reference value: 8 ug/ml); type: protein-complex assay
[4] = biological target: T1, MexXY/OprM (Pseudomonas aeruginosa (strain ATCC 15692 / DSM 22644 / CIP 104116 / JCM14847 / LMG 12228 / 1C / PRS 101 / PAO1)); assay: Inhibition of MexXY/OPRM in Pseudomonas aeruginosa C51 assessed as reduction in bacterial resistance to tobramycin by measuring tobramycin MIC at 80 ug/ml incubated for 24 to 48 hrs by broth microdilution method (reference value: 0.125 ug/ml); type: protein-complex assay
[5] = biological target: T1, MexXY/OprM (Pseudomonas aeruginosa (strain ATCC 15692 / DSM 22644 / CIP 104116 / JCM14847 / LMG 12228 / 1C / PRS 101 / PAO1)); assay: Inhibition of MexXY/OPRM in Pseudomonas aeruginosa C52 assessed as reduction in bacterial resistance to tobramycin by measuring tobramycin MIC at 80 ug/ml incubated for 24 to 48 hrs by broth microdilution method (reference value: >128 ug/ml); type: protein-complex assay
[6] = biological target: T1, MexXY/OprM (Pseudomonas aeruginosa (strain ATCC 15692 / DSM 22644 / CIP 104116 / JCM14847 / LMG 12228 / 1C / PRS 101 / PAO1)); assay: Inhibition of MexXY/OPRM in Pseudomonas aeruginosa C73 assessed as reduction in bacterial resistance to tobramycin by measuring tobramycin MIC at 80 ug/ml incubated for 24 to 48 hrs by broth microdilution method (reference value: 128 ug/ml); type: protein-complex assay
[7] = biological target: T1, MexXY/OprM (Pseudomonas aeruginosa (strain ATCC 15692 / DSM 22644 / CIP 104116 / JCM14847 / LMG 12228 / 1C / PRS 101 / PAO1)); assay: Inhibition of MexXY/OPRM in Pseudomonas aeruginosa C84 assessed as reduction in bacterial resistance to tobramycin by measuring tobramycin MIC at 80 ug/ml incubated for 24 to 48 hrs by broth microdilution method (reference value: 0.5 ug/ml); type: protein-complex assay; summary of the method: as §1
[8] = biological target: T1, MexXY/OprM (Pseudomonas aeruginosa (strain ATCC 15692 / DSM 22644 / CIP 104116 / JCM14847 / LMG 12228 / 1C / PRS 101 / PAO1)); assay: Inhibition of MexXY/OPRM in Pseudomonas aeruginosa C93 assessed as reduction in bacterial resistance to tobramycin by measuring tobramycin MIC at 80 ug/ml incubated for 24 to 48 hrs by broth microdilution method (reference value: >128 ug/ml); type: protein-complex assay; summary of the method: as §1
[9] = biological target: T1, MexXY/OprM (Pseudomonas aeruginosa (strain ATCC 15692 / DSM 22644 / CIP 104116 / JCM14847 / LMG 12228 / 1C / PRS 101 / PAO1)); assay: Inhibition of MexXY/OPRM in Pseudomonas aeruginosa C98 assessed as reduction in bacterial resistance to tobramycin by measuring tobramycin MIC at 80 ug/ml incubated for 24 to 48 hrs by broth microdilution method (reference value: 64 ug/ml); type: protein-complex assay; summary of the method: as §1
[10] = biological target: T1, MexXY/OprM (Pseudomonas aeruginosa (strain ATCC 15692 / DSM 22644 / CIP 104116 / JCM14847 / LMG 12228 / 1C / PRS 101 / PAO1)); assay: Inhibition of MexXY/OPRM in Pseudomonas aeruginosa C103 assessed as reduction in bacterial resistance to tobramycin by measuring tobramycin MIC at 80 ug/ml incubated for 24 to 48 hrs by broth microdilution method (reference value: 4 ug/ml); type: protein-complex assay
[11] = biological target: T1, MexXY/OprM (Pseudomonas aeruginosa (strain ATCC 15692 / DSM 22644 / CIP 104116 / JCM14847 / LMG 12228 / 1C / PRS 101 / PAO1)); assay: Inhibition of MexXY/OPRM in Pseudomonas aeruginosa C95 assessed as reduction in bacterial resistance to tobramycin by measuring increase in tobramycin-mediated bactericidal activity at 80 ug/ml in presence of 1XMIC to 2XMIC tobramycin measured after 2 hrs by Time-kill curve analysis; type: protein-complex assay
[12] = biological target: T1, MexXY/OprM (Pseudomonas aeruginosa (strain ATCC 15692 / DSM 22644 / CIP 104116 / JCM14847 / LMG 12228 / 1C / PRS 101 / PAO1)); assay: Inhibition of MexXY/OPRM in Pseudomonas aeruginosa C95 assessed as reduction in bacterial resistance to tobramycin by measuring increase in tobramycin-mediated bactericidal activity at 80 ug/ml in presence of 0.5XMIC tobramycin measured after 4 hrs by Time-kill curve analysis; type: protein-complex assay
[13] = biological target: T1, MexXY/OprM (Pseudomonas aeruginosa (strain ATCC 15692 / DSM 22644 / CIP 104116 / JCM14847 / LMG 12228 / 1C / PRS 101 / PAO1)); assay: Inhibition of MexXY/OPRM in Pseudomonas aeruginosa C95 assessed as reduction in bacterial resistance to tobramycin by measuring log reduction in colony forming unit at 80 ug/ml in presence of 1XMIC to 2XMIC tobramycin measured after 24 hrs by Time-kill curve analysis; type: protein-complex assay
Erythrocyte = assay: Hemolytic activity in human RBC at 10 to 320 ug/ml incubated for 1 hr by spectrophotometry; type: ADME, cell-based
Summary of the method: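 Fresh heparinized human blood diluted in PBS pH 7.4, washed 3x, resuspended to ~20 vol%. Erythrocyte suspension mixed 1:1 with 1:2 serial berberine dilutions in PBS. PBS served as negative control, 0.2 vol% Triton X-100 as positive control.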

[14] = biological target: T1, MexXY/OprM (Pseudomonas aeruginosa (strain ATCC 15692 / DSM 22644 / CIP 104116 / JCM14847 / LMG 12228 / 1C / PRS 101 / PAO1)); assay: Inhibition of MexXY/OPRM in Pseudomonas aeruginosa PA14 assessed as bacterial growth up to 320 ug/ml incubated for 24 to 48 hrs by broth microdilution method; type: protein-complex assay; summary of the method: as §1
[15] = biological target: T1, MexXY/OprM (Pseudomonas aeruginosa (strain ATCC 15692 / DSM 22644 / CIP 104116 / JCM14847 / LMG 12228 / 1C / PRS 101 / PAO1)); assay: Inhibition of MexXY/OPRM in Pseudomonas aeruginosa C15 assessed as bacterial growth up to 320 ug/ml incubated for 24 to 48 hrs by broth microdilution method; type: protein-complex assay
Summary of the method: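 Broth microdilution following CLSI guidelines, with P. aeruginosa ATCC 27853 as reference strain. Berberine was tested at 2-fold concentrations from 10 to 320 µg/ml, dissolved in 50% DMSO/50% methanol, with the top concentration set to keep final DMSO close to 1%. Plates were incubated at 37°C and read for visible growth at 24 and 48 h.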

[16] = biological target: T1, MexXY/OprM (Pseudomonas aeruginosa (strain ATCC 15692 / DSM 22644 / CIP 104116 / JCM14847 / LMG 12228 / 1C / PRS 101 / PAO1)); assay: Inhibition of MexXY/OPRM in Pseudomonas aeruginosa C93 assessed as bacterial growth up to 320 ug/ml incubated for 24 to 48 hrs by broth microdilution method; type: protein-complex assay; summary of the method: as §1
[17] = biological target: T1, MexXY/OprM (Pseudomonas aeruginosa (strain ATCC 15692 / DSM 22644 / CIP 104116 / JCM14847 / LMG 12228 / 1C / PRS 101 / PAO1)); assay: Inhibition of MexXY/OPRM in Pseudomonas aeruginosa C95 assessed as bacterial growth up to 320 ug/ml incubated for 24 to 48 hrs by broth microdilution method; type: protein-complex assay; summary of the method: as §1
[18] = biological target: T1, MexXY/OprM (Pseudomonas aeruginosa (strain ATCC 15692 / DSM 22644 / CIP 104116 / JCM14847 / LMG 12228 / 1C / PRS 101 / PAO1)); assay: Inhibition of MexXY/OPRM in Pseudomonas aeruginosa C6 assessed as reduction in bacterial resistance to tobramycin by measuring fold reduction in tobramycin MIC at 80 ug/ml incubated for 24 to 48 hrs by broth microdilution method; type: protein-complex assay
[19] = biological target: T1, MexXY/OprM (Pseudomonas aeruginosa (strain ATCC 15692 / DSM 22644 / CIP 104116 / JCM14847 / LMG 12228 / 1C / PRS 101 / PAO1)); assay: Inhibition of MexXY/OPRM in Pseudomonas aeruginosa C83 assessed as reduction in bacterial resistance to tobramycin by measuring fold reduction in tobramycin MIC at 80 ug/ml incubated for 24 to 48 hrs by broth microdilution method; type: protein-complex assay
[20] = biological target: T1, MexXY/OprM (Pseudomonas aeruginosa (strain ATCC 15692 / DSM 22644 / CIP 104116 / JCM14847 / LMG 12228 / 1C / PRS 101 / PAO1)); assay: Inhibition of MexXY/OPRM in Pseudomonas aeruginosa C89 assessed as reduction in bacterial resistance to tobramycin by measuring fold reduction in tobramycin MIC at 80 ug/ml incubated for 24 to 48 hrs by broth microdilution method; type: protein-complex assay
Summary of the method: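 Tobramycin MIC by CLSI broth microdilution at 37°C, read at 24 and 48 h, with and without a fixed berberine concentration selected from checkerboard assays. Berberine stock was in 50% DMSO/50% methanol, final DMSO about 1%. A 2-fold decrease in tobramycin MIC was scored as synergy.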

## COc1ccc2cc3[n+](cc2c1OC)CCc1cc2c(cc1-3)OCO2 [BERBERINE]
[1]
  MIC: 0.5 µg/mL
[2]
  MIC: 1 µg/mL
[3]
  MIC: 8 µg/mL
[4]
  MIC: < 0.125 µg/mL
[5]
  MIC: 128 µg/mL
[6]
  MIC: 64 µg/mL
[7]
  MIC: 0.125 µg/mL
[8]
  MIC: 64 µg/mL
[9]
  MIC: 32 µg/mL
[10]
  MIC: 4 µg/mL
[11]
  inhibition: Active
[12]
  inhibition: Active
[13]
  Activity: 2 log10CFU
Erythrocyte
  Activity: Non-Toxic
[14]
  inhibition: inactive
[15]
  inhibition: inactive
[16]
  inhibition: inactive
[17]
  inhibition: inactive
[18]
  fold change (FC): > 2
[19]
  fold change (FC): > 2
[20]
  fold change (FC): > 2
